Assay results taken from ChEMBL document CHEMBL1154746, “Anti-oxidant and anti-bacterial activities of novel N'-arylmethylidene-2-(3, 4-dimethyl-5, 5-dioxidopyrazolo[4,3-c][1,2]benzothiazin-2(4H)-yl) acetohydrazides” (2010).
Converted amounts (≈) assume the structure as drawn.

Columns and labels:
Type in all cases: functional
[1] = test system: Bacillus subtilis; assay: Antimicrobial activity against Bacillus subtilis after 24 hrs by agar dilution technique
Procedure, shortened: (§1)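 Suspensions of E. coli, B. subtilis and Staphylococcus aureus were prepared at about 10⁵–10⁶ CFU/well, and test compounds were applied to the wells over a concentration range. MIC was taken as the lowest concentration with no apparent growth, disregarding a single colony or a faint haze from the inoculum.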

[2] = test system: Staphylococcus aureus; assay: Antimicrobial activity against Staphylococcus aureus after 24 hrs by agar dilution technique; procedure, shortened: as §1
[3] = Antioxidant activity assessed as superoxide radical scavenging activity measured as formazone formation by spectrophotometry relative to control; parameters: concentration or dose not given beside the values
Procedure, shortened: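 NADH–NBT–PMS superoxide-generating mixture in 0.1 M phosphate buffer, pH 7.4, with reagents made up in buffer. Sample was added from a 1 mM DMSO solution. The reaction ran at room temperature, and superoxide formation was followed as blue formazan absorbance at 560 nm. Lower absorbance was read as higher scavenging.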

[4] = test system: Escherichia coli; assay: Antimicrobial activity against Escherichia coli after 24 hrs by agar dilution technique; procedure, shortened: as §1

SMILES	MIC [1]	MIC [2]	Activity [3]	MIC [4]
Cc1c2c(nn1CC(=O)N/N=C/c1ccccc1)-c1ccccc1S(=O)(=O)N2C	> 200 µg/mL	> 200 µg/mL	33.9%	69 µg/mL (≈ 169 µM)
Cc1c2c(nn1CC(=O)N/N=C/c1ccccc1Cl)-c1ccccc1S(=O)(=O)N2C	> 200 µg/mL	> 200 µg/mL	44.2%	> 200 µg/mL
Cc1c2c(nn1CC(=O)N/N=C/c1cccc([N+](=O)[O-])c1)-c1ccccc1S(=O)(=O)N2C	> 200 µg/mL	> 200 µg/mL	52.2%	> 200 µg/mL
Cc1c2c(nn1CC(=O)N/N=C/c1ccc(F)cc1)-c1ccccc1S(=O)(=O)N2C	> 200 µg/mL	> 200 µg/mL	17.4%	> 200 µg/mL
Cc1c2c(nn1CC(=O)N/N=C/c1ccccn1)-c1ccccc1S(=O)(=O)N2C	88 µg/mL (≈ 214 µM)	> 200 µg/mL	24%	28 µg/mL (≈ 68.2 µM)
Cc1c2c(nn1CC(=O)N/N=C/c1cccs1)-c1ccccc1S(=O)(=O)N2C	77 µg/mL (≈ 185 µM)	55 µg/mL (≈ 132 µM)	14.6%	23 µg/mL (≈ 55.4 µM)
Cc1c2c(nn1CC(=O)N/N=C/c1ccc(Cl)cc1)-c1ccccc1S(=O)(=O)N2C	> 200 µg/mL	> 200 µg/mL	23.3%	> 200 µg/mL
CN(C)[C@@H]1C(O)=C(C(N)=O)C(=O)[C@@]2(O)C(O)=C3C(=O)c4c(O)cccc4[C@@](C)(O)[C@H]3C[C@@H]12 [TETRACYCLINE]	0.35 µg/mL (≈ 0.788 µM)	0.78 µg/mL (≈ 1.76 µM)		0.25 µg/mL (≈ 0.563 µM)
Cc1c2c(nn1CC(=O)N/N=C/c1ccsc1)-c1ccccc1S(=O)(=O)N2C	82 µg/mL (≈ 197 µM)	61 µg/mL (≈ 147 µM)	16.5%	24 µg/mL (≈ 57.8 µM)
Cc1c2c(nn1CC(=O)N/N=C/c1ccc(O)cc1O)-c1ccccc1S(=O)(=O)N2C	39 µg/mL (≈ 88.3 µM)	> 200 µg/mL	98.3%	5 µg/mL (≈ 11.3 µM)
Cc1c2c(nn1CC(=O)N/N=C/c1cccnc1)-c1ccccc1S(=O)(=O)N2C	95 µg/mL (≈ 231 µM)	> 200 µg/mL	25.1%	27 µg/mL (≈ 65.8 µM)
Cc1c2c(nn1CC(=O)N/N=C/c1ccccc1[N+](=O)[O-])-c1ccccc1S(=O)(=O)N2C	> 200 µg/mL	> 200 µg/mL	28.8%	> 200 µg/mL
COc1ccc(/C=N/NC(=O)Cn2nc3c(c2C)N(C)S(=O)(=O)c2ccccc2-3)c(OC)c1	> 200 µg/mL	> 200 µg/mL	53.1%	17 µg/mL (≈ 36.2 µM)
Cc1c2c(nn1CC(=O)N/N=C/c1ccc([N+](=O)[O-])cc1)-c1ccccc1S(=O)(=O)N2C	> 200 µg/mL	> 200 µg/mL	23.7%	> 200 µg/mL
COc1cccc(/C=N/NC(=O)Cn2nc3c(c2C)N(C)S(=O)(=O)c2ccccc2-3)c1	69 µg/mL (≈ 157 µM)	> 200 µg/mL	44.9%	23 µg/mL (≈ 52.3 µM)
CCCOC(=O)c1cc(O)c(O)c(O)c1			91.3%	
Cc1c2c(nn1CC(=O)N/N=C/c1ccc(Cl)cc1Cl)-c1ccccc1S(=O)(=O)N2C	> 200 µg/mL	> 200 µg/mL	48.7%	> 200 µg/mL
Cc1c2c(nn1CC(=O)N/N=C/c1ccc(Cl)c(Cl)c1)-c1ccccc1S(=O)(=O)N2C	> 200 µg/mL	> 200 µg/mL	51.5%	> 200 µg/mL
CCOc1cc(/C=N/NC(=O)Cn2nc3c(c2C)N(C)S(=O)(=O)c2ccccc2-3)ccc1O	47 µg/mL (≈ 100 µM)	> 200 µg/mL	71.1%	11 µg/mL (≈ 23.4 µM)
